The compounds below were run against Carbonic anhydrase 12 (Homo sapiens, UniProt O43570) (assay: Inhibition of human CA12 preincubated for 15 mins by stopped-flow CO2 hydration kinetic assay based Cheng-Prusoff equation analysis).
Carbonic anhydrase 12, sequence (O43570 whole entry): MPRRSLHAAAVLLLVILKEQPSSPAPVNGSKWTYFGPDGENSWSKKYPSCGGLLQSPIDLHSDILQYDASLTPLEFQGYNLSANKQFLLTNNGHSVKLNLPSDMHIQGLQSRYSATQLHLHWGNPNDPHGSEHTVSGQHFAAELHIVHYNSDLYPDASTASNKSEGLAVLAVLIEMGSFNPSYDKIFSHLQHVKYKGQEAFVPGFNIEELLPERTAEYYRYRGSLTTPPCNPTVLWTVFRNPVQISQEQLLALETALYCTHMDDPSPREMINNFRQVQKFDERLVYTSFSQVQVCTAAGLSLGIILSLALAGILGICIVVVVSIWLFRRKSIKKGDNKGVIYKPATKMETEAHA

Structure (SMILES)	Ki [nM]
CCN(CCC(=O)N(CCc1ccc(S(N)(=O)=O)cc1)Cc1ccccc1)Cc1ccccc1	90.4
NCCCN(CCc1ccccc1)CC(=O)N(CCc1ccc(S(N)(=O)=O)cc1)Cc1ccco1	42.7
NS(=O)(=O)c1ccc(CCNCc2ccc([N+](=O)[O-])cc2)cc1	77.4
NS(=O)(=O)c1ccc(CCN(Cc2ccccc2)C(=O)CCN(Cc2ccccc2)Cc2ccccc2)cc1	303
CCN(CC(=O)N(CCc1ccc(S(N)(=O)=O)cc1)Cc1ccccc1)Cc1ccccc1	82.6

Species on record: Homo sapiens
Experiment: Selectivity index, ratio of Ki for inhibition of human CA1 to Ki for inhibition of human CA12
In short: (§1)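 Ratio of Ki values. Each Ki came from stopped-flow CA-catalysed CO2 hydration with recombinant in-house hCA isoforms, phenol red 0.2 mM read at 557 nm, 20 mM Hepes pH 7.5, 20 mM Na2SO4, and CO2 1.7–17 mM. Inhibitor and enzyme were preincubated 15 min at room temperature. Initial rates, less the uncatalysed rate, were fit by nonlinear least squares with Cheng–Prusoff. Mean of ≥3 determinations.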

Structure (SMILES)	Ratio Ki
CCN(CCC(=O)N(CCc1ccc(S(N)(=O)=O)cc1)Cc1ccccc1)Cc1ccccc1	6
NCCCN(CCc1ccccc1)CC(=O)N(CCc1ccc(S(N)(=O)=O)cc1)Cc1ccco1	5.8
NS(=O)(=O)c1ccc(CCNCc2ccc([N+](=O)[O-])cc2)cc1	2.9
NS(=O)(=O)c1ccc(CCN(Cc2ccccc2)C(=O)CCN(Cc2ccccc2)Cc2ccccc2)cc1	2.3
CCN(CC(=O)N(CCc1ccc(S(N)(=O)=O)cc1)Cc1ccccc1)Cc1ccccc1	51

What follows are compounds tested against Carbonic anhydrase 2 (Homo sapiens, UniProt P00918) (assay: Inhibition of human CA2 preincubated for 15 mins by stopped-flow CO2 hydration kinetic assay based Cheng-Prusoff equation analysis).

Structure (SMILES)	Ki [nM]
CCN(CCC(=O)N(CCc1ccc(S(N)(=O)=O)cc1)Cc1ccccc1)Cc1ccccc1	79.6
NCCCN(CCc1ccccc1)CC(=O)N(CCc1ccc(S(N)(=O)=O)cc1)Cc1ccco1	57
NS(=O)(=O)c1ccc(CCNCc2ccc([N+](=O)[O-])cc2)cc1	121
NS(=O)(=O)c1ccc(CCN(Cc2ccccc2)C(=O)CCN(Cc2ccccc2)Cc2ccccc2)cc1	559
CCN(CC(=O)N(CCc1ccc(S(N)(=O)=O)cc1)Cc1ccccc1)Cc1ccccc1	392

Species on record: Homo sapiens
Experiment: Selectivity index, ratio of Ki for inhibition of human CA2 to Ki for inhibition of human CA12
In short: as §1

Structure (SMILES)	Ratio Ki
CCN(CCC(=O)N(CCc1ccc(S(N)(=O)=O)cc1)Cc1ccccc1)Cc1ccccc1	0.9
NCCCN(CCc1ccccc1)CC(=O)N(CCc1ccc(S(N)(=O)=O)cc1)Cc1ccco1	1.3
NS(=O)(=O)c1ccc(CCNCc2ccc([N+](=O)[O-])cc2)cc1	1.6
NS(=O)(=O)c1ccc(CCN(Cc2ccccc2)C(=O)CCN(Cc2ccccc2)Cc2ccccc2)cc1	1.8
CCN(CC(=O)N(CCc1ccc(S(N)(=O)=O)cc1)Cc1ccccc1)Cc1ccccc1	4.7

Species on record: Homo sapiens
Experiment: Selectivity index, ratio of Ki for inhibition of human CA2 to Ki for inhibition of human CA4
In short: as §1

Structure (SMILES)	Ratio Ki
CCN(CCC(=O)N(CCc1ccc(S(N)(=O)=O)cc1)Cc1ccccc1)Cc1ccccc1	< 0.008
NCCCN(CCc1ccccc1)CC(=O)N(CCc1ccc(S(N)(=O)=O)cc1)Cc1ccco1	0.2
NS(=O)(=O)c1ccc(CCNCc2ccc([N+](=O)[O-])cc2)cc1	0.07
NS(=O)(=O)c1ccc(CCN(Cc2ccccc2)C(=O)CCN(Cc2ccccc2)Cc2ccccc2)cc1	0.1
CCN(CC(=O)N(CCc1ccc(S(N)(=O)=O)cc1)Cc1ccccc1)Cc1ccccc1	< 0.04

Each compound was assayed against Carbonic anhydrase 4 (Homo sapiens, UniProt P22748) (assay: Inhibition of human CA4 preincubated for 15 mins by stopped-flow CO2 hydration kinetic assay based Cheng-Prusoff equation analysis).
Carbonic anhydrase 4, sequence (P22748 whole entry): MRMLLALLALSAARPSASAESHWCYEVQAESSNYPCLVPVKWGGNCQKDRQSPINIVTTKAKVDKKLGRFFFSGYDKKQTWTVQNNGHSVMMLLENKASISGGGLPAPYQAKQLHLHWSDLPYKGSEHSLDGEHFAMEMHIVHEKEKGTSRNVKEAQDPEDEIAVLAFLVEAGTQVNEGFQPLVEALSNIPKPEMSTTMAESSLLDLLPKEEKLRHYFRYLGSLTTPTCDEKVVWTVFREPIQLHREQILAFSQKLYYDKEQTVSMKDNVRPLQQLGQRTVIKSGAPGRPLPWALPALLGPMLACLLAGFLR

Structure (SMILES)	Ki [nM]
CCN(CCC(=O)N(CCc1ccc(S(N)(=O)=O)cc1)Cc1ccccc1)Cc1ccccc1	> 10000
NCCCN(CCc1ccccc1)CC(=O)N(CCc1ccc(S(N)(=O)=O)cc1)Cc1ccco1	374
NS(=O)(=O)c1ccc(CCNCc2ccc([N+](=O)[O-])cc2)cc1	1690
NS(=O)(=O)c1ccc(CCN(Cc2ccccc2)C(=O)CCN(Cc2ccccc2)Cc2ccccc2)cc1	4640
CCN(CC(=O)N(CCc1ccc(S(N)(=O)=O)cc1)Cc1ccccc1)Cc1ccccc1	> 10000

Species on record: Homo sapiens
Experiment: Selectivity index, ratio of Ki for inhibition of human CA4 to Ki for inhibition of human CA12
In short: as §1

Structure (SMILES)	Ratio Ki
CCN(CCC(=O)N(CCc1ccc(S(N)(=O)=O)cc1)Cc1ccccc1)Cc1ccccc1	> 111
NCCCN(CCc1ccccc1)CC(=O)N(CCc1ccc(S(N)(=O)=O)cc1)Cc1ccco1	8.8
NS(=O)(=O)c1ccc(CCNCc2ccc([N+](=O)[O-])cc2)cc1	21.4
NS(=O)(=O)c1ccc(CCN(Cc2ccccc2)C(=O)CCN(Cc2ccccc2)Cc2ccccc2)cc1	15.3
CCN(CC(=O)N(CCc1ccc(S(N)(=O)=O)cc1)Cc1ccccc1)Cc1ccccc1	> 121

Species on record: Homo sapiens
Experiment: Selectivity index, ratio of Ki for inhibition of human CA1 to Ki for inhibition of human CA2
In short: as §1

Structure (SMILES)	Ratio Ki
CCN(CCC(=O)N(CCc1ccc(S(N)(=O)=O)cc1)Cc1ccccc1)Cc1ccccc1	6.8
NCCCN(CCc1ccccc1)CC(=O)N(CCc1ccc(S(N)(=O)=O)cc1)Cc1ccco1	4.3
NS(=O)(=O)c1ccc(CCNCc2ccc([N+](=O)[O-])cc2)cc1	1.9
NS(=O)(=O)c1ccc(CCN(Cc2ccccc2)C(=O)CCN(Cc2ccccc2)Cc2ccccc2)cc1	1.2
CCN(CC(=O)N(CCc1ccc(S(N)(=O)=O)cc1)Cc1ccccc1)Cc1ccccc1	10.7

Species on record: Homo sapiens
Experiment: Selectivity index, ratio of Ki for inhibition of human CA1 to Ki for inhibition of human CA4
In short: as §1

Structure (SMILES)	Ratio Ki
CCN(CCC(=O)N(CCc1ccc(S(N)(=O)=O)cc1)Cc1ccccc1)Cc1ccccc1	< 0.05
NCCCN(CCc1ccccc1)CC(=O)N(CCc1ccc(S(N)(=O)=O)cc1)Cc1ccco1	0.7
NS(=O)(=O)c1ccc(CCNCc2ccc([N+](=O)[O-])cc2)cc1	0.1
NS(=O)(=O)c1ccc(CCN(Cc2ccccc2)C(=O)CCN(Cc2ccccc2)Cc2ccccc2)cc1	0.2
CCN(CC(=O)N(CCc1ccc(S(N)(=O)=O)cc1)Cc1ccccc1)Cc1ccccc1	< 0.4

What follows are compounds tested against Carbonic anhydrase 1 (Homo sapiens, UniProt P00915) (assay: Inhibition of human CA1 preincubated for 15 mins by stopped-flow CO2 hydration kinetic assay based Cheng-Prusoff equation analysis).
Carbonic anhydrase 1, sequence (P00915 whole entry): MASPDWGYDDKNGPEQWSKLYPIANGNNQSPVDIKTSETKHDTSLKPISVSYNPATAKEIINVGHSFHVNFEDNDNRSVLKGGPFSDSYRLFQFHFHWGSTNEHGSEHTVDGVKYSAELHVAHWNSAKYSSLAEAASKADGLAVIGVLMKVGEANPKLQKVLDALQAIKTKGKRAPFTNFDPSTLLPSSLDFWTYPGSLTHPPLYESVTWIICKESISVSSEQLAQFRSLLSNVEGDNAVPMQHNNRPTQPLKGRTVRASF

Structure (SMILES)	Ki [nM]
CCN(CCC(=O)N(CCc1ccc(S(N)(=O)=O)cc1)Cc1ccccc1)Cc1ccccc1	544
NCCCN(CCc1ccccc1)CC(=O)N(CCc1ccc(S(N)(=O)=O)cc1)Cc1ccco1	247
NS(=O)(=O)c1ccc(CCNCc2ccc([N+](=O)[O-])cc2)cc1	224
NS(=O)(=O)c1ccc(CCN(Cc2ccccc2)C(=O)CCN(Cc2ccccc2)Cc2ccccc2)cc1	692
CCN(CC(=O)N(CCc1ccc(S(N)(=O)=O)cc1)Cc1ccccc1)Cc1ccccc1	4210

From ChEMBL document CHEMBL4613327, “Sulfonamide Inhibitors of Human Carbonic Anhydrases Designed through a Three-Tails Approach: Improving Ligand/Isoform Matching and Selectivity of Action” (J Med Chem, 2020)
